In paper PMC4857052 (Molecular pharmacology, 2012):
Entries after “also recorded” stand apart in the source; their conditions may differ. Each block holds one compound with its values, some of them ahead of it.

Columns and labels:
[1] = tested on: T. b. brucei bloodstream forms strain 427 WT; test: Alamar blue drug sensitivity assay, wild-type; format: cell-based, Trypanosoma brucei brucei; conditions: for effect on bloodstream trypanosomes (in words): Alamar blue viability assay; for EC50: Trypanosoma brucei, read-out: EC50, WT, Mean, Alamar blue assay, wild-type sensitive control strain
In short: (§1)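 Bloodstream-form T. b. brucei s427 grown in HMI-9 with 10% FBS at 37°C under 5% CO2. Resistant lines were made by months of stepwise-increasing exposure to the analog, then cloned by limiting dilution. Viability was read by resazurin (Alamar blue) reduction. Thymidine rescue was tested by adding 100 μM thymidine.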

TbU1 = conditions: procyclic forms (PCF), ref De Koning and Jarvis (1998), Papageorgiou et al. (2005), Gudin et al. (2006), cited from earlier work; for Ki, U1 / Ki: NE = no effect on uptake at concentration indicated; for Ki: read-out: Ki, U1
[2] = tested on: TbT1 (P1-type nucleoside transporter); test: [3H]-thymidine transport in bloodstream forms; format: cell-based, Trypanosoma brucei brucei; conditions: bloodstream forms
5FOARes T. b. brucei = test: Alamar blue drug sensitivity assay, 5FOARes; format: cell-based, Trypanosoma brucei brucei; conditions: for EC50: Trypanosoma brucei, read-out: EC50, 5FOARes, Mean; for RF, 5FOARes: resistance factor: IC50(resistant clone)/IC50(WT)
In short: as §1

5F-2′dURes T. b. brucei = test: Alamar blue drug sensitivity assay, 5F-2′dURes; format: cell-based, Trypanosoma brucei brucei; conditions: for EC50: Trypanosoma brucei, read-out: EC50, 5F-2′dURes, Mean; for RF, 5F-2′dURes: resistance factor: IC50(resistant clone)/IC50(WT)
In short: as §1

5FURes T. b. brucei = test: Alamar blue drug sensitivity assay, 5FURes; format: cell-based, Trypanosoma brucei brucei; conditions: for EC50: Trypanosoma brucei, read-out: EC50, 5FURes, Mean; for RF, 5FURes: resistance factor: IC50(resistant clone)/IC50(WT)
In short: as §1

5-FURes T. b. brucei = test: Pyrimidine transport in 5-FURes bloodstream forms; format: cell-based, Trypanosoma brucei brucei
[3] = tested on: s427WT T. b. brucei bloodstream forms; test: Kinetic parameters of pyrimidine transport in wild-type bloodstream forms; format: cell-based, Trypanosoma brucei brucei; conditions: [3H]-permeant; strain s427WT
In short: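 Log-phase cells were washed into HEPES/bicarbonate glucose buffer (pH 7.3) at 1 × 10^8/ml and mixed with an equal volume of [3H]-permeant, with or without unlabeled competitor, at ambient temperature. Uptake was stopped with ice-cold buffer containing saturating unlabeled permeant, then cells were spun through oil. Counts were corrected for nonspecific binding and Km, Vmax and Ki obtained by curve fitting. Runs were in triplicate. Thymidine: 10 μM label, 15 min. Orotic acid: 10 min.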

TbU3 uracil transporter = test: [3H]-uracil transport in bloodstream forms; format: cell-based, Trypanosoma brucei brucei; conditions: for Km: read-out: Km, U3, bloodstream forms (BSF), Km of the permeant itself
TbU3 = test: [3H]-uridine transport in bloodstream forms; format: cell-based, Trypanosoma brucei brucei; conditions: 2.5 μM [3H]-uridine
[4] = tested on: T. b. brucei bloodstream forms; test: Uptake of other radiolabeled pyrimidines by wild-type bloodstream forms; format: cell-based, Trypanosoma brucei brucei; conditions: over 15 min; 2.5 μM [3H]-2′-deoxycytidine, 0.25 μM [3H]-cytosine, 1 μM [3H]-thymine

SMILES: Nc1nc(=O)[nH]cc1F [5-fluorocytosine]
- effect on bloodstream trypanosomes (in words) [1]: no effect up to at least 1 mM

SMILES: O=c1ccn([C@H]2CC[C@@H](CO)O2)c(=O)[nH]1 [2’,3′-dideoxyuridine, 2′,3′-dideoxyuridine]
- effect on bloodstream trypanosomes (in words) [1]: no effect up to at least 1 mM

SMILES: Nc1nc2c(ncn2[C@@H]2O[C@H](CO)[C@@H](O)[C@H]2O)c(=O)[nH]1 [Guanosine]
- Ki, U1 (TbU1): NE, 1000

SMILES: O=c1[nH]cc(F)c(=O)[nH]1 [5-Fluorouracil, 5-fluorouracil]
- effect on [3H]-thymidine transport (in words) [2]: little or no effect
- Ki (TbU1): 3 ± 0.8 µM
- EC50 (5FOARes T. b. brucei): 448 µM
- RF, 5FOARes (5FOARes T. b. brucei): 13
- EC50 (5F-2′dURes T. b. brucei): 76.1 µM
- RF, 5F-2′dURes (5F-2′dURes T. b. brucei): 2.1
- EC50 [1]: 35.9 µM
- EC50 (5FURes T. b. brucei): 4710 µM
- RF, 5FURes (5FURes T. b. brucei): 131
- reduction of [3H]-5-FU transport in 5-FURes relative to wild-type (5-FURes T. b. brucei; 0.5 μM [3H]-5-FU, n = 3): 76% ± 6
- Km (5-FURes T. b. brucei; [3H]-permeant, strain 5-FURes): 2.3 ± 0.4 µM
- Km [3]: 2.5 ± 0.01 µM
- Vmax [3]: 0.27 ± 0.02 pmol (10^7 cells)^−1s^−1

SMILES: O=c1[nH]c(=O)n([C@@H]2O[C@H](CO)[C@@H](O)[C@H]2O)cc1F [5-fluorouridine]
- effect on bloodstream trypanosomes (in words) [1]: no effect up to at least 1 mM; also recorded: no effect on trypanosome growth

SMILES: O=c1cc[nH]c(=O)[nH]1 [Uracil]
- effect on [3H]-thymidine transport (in words) [2]: failing to reach 50% inhibition even at 2.5 mM
- Km (TbU1; read-out: Km, U1, bold entry): 0.46 ± 0.09 µM
- Km (5-FURes T. b. brucei; [3H]-permeant, strain 5-FURes): 0.66 ± 0.15 µM
- Vmax (5-FURes T. b. brucei; [3H]-permeant, strain 5-FURes): 0.16 ± 0.02 pmol (10^7 cells)^−1s^−1
- reduction of [3H]-uracil transport by unlabeled uracil (TbU3 uracil transporter; 0.15 μM [3H]-uracil, 1 mM unlabeled uracil): > 97%
- rate of [3H]-uracil transport (TbU3 uracil transporter; 0.15 μM [3H]-uracil, linear for at least 120 s): 0.034 ± 0.002 pmol (10^7 cells)^−1s^−1
- Vmax of uracil transport (TbU3 uracil transporter; mean of six triplicate experiments): 0.14 ± 0.03 pmol × 10^7 cells^−1 × s^−1
- Km (TbU3 uracil transporter): 0.54 ± 0.11 µM
- Ki (TbU3; read-out: Ki for inhibition of [3H]-uridine uptake, n = 3): 1.6 ± 0.2 µM
- Km [3]: 1.5 ± 0.3 µM
- Vmax [3]: 0.27 ± 0.05 pmol (10^7 cells)^−1s^−1

SMILES: O=c1[nH]ccc(=S)[nH]1 [4-Thiouracil]
- Ki (TbU1): 22 ± 7 µM

SMILES: O=c1ccn([C@@H]2O[C@H](CO)[C@@H](O)[C@H]2O)c(=O)[nH]1 [Uridine]
- Ki (TbU1): 33 ± 5 µM
- Ki (5-FURes T. b. brucei; read-out: Ki for [3H]-uracil transport in 5-FURes, n = 3): ~10000 µM
- inhibition of [3H]-uracil uptake (TbU3 uracil transporter; 10 mM of the nucleoside, 0.15 μM [3H]-uracil): ~ 50%
- Km (TbU3 uracil transporter): 9500 ± 2700 µM
- rate of [3H]-uridine transport (TbU3; 0-30 min): 0.0043 ± 0.0003 pmol(10^7 cells)^−1s^−1
- Km [3]: 9500 ± 2700 µM
- Vmax [3]: 16 ± 4 pmol (10^7 cells)^−1s^−1

SMILES: Nc1ccn([C@H]2C[C@H](O)[C@@H](CO)O2)c(=O)n1 [2′-deoxycytidine]
- accumulation of radiolabeled permeant (in words) [4]: just detectable accumulation

SMILES: O=c1[nH]c(=O)n([C@H]2C[C@H](O)[C@@H](CO)O2)cc1Cl [5Cl-2’-dUrd, 5-chloro-2′-deoxyuridine]
- EC50 (5FOARes T. b. brucei): 91 µM
- RF, 5FOARes (5FOARes T. b. brucei): 1.7
- EC50 (5F-2′dURes T. b. brucei): 22 µM
- RF, 5F-2′dURes (5F-2′dURes T. b. brucei): 0.4
- EC50 [1]: 54 µM
- fold more sensitive than wild-type (5FURes T. b. brucei; 5-FURes): 15 fold
- EC50 (5FURes T. b. brucei): 3.7 µM
- RF, 5FURes (5FURes T. b. brucei): 0.07

SMILES: O=c1[nH]cc(Cl)c(=O)[nH]1 [5-Chlorouracil]
- Ki (TbU1): 900 ± 140 µM

SMILES: Sc1ncccn1 [2-Mercaptopyrimidine]
- Ki, U1 (TbU1): NE, 500

SMILES: Nc1ncnc2[nH]cnc12 [Adenine]
- Ki, U1 (TbU1): NE, 1000

SMILES: O=C(O)c1[nH]c(=O)[nH]c(=O)c1F [5-Fluoroorotic acid, 5-fluoroorotic acid]
- EC50 (5FOARes T. b. brucei): 1180 µM
- RF, 5FOARes (5FOARes T. b. brucei): 83
- EC50 (5F-2′dURes T. b. brucei): 13.3 µM
- RF, 5F-2′dURes (5F-2′dURes T. b. brucei): 0.94
- EC50 [1]: 14.1 µM
- EC50 (5FURes T. b. brucei): 98 µM
- RF, 5FURes (5FURes T. b. brucei): 6.9

SMILES: C[C@H]1O[C@@H](n2ccc(=O)[nH]c2=O)[C@H](O)[C@@H]1O [5′-deoxyuridine]
- effect on bloodstream trypanosomes (in words) [1]: no effect up to at least 1 mM

SMILES: Cc1c[nH]c(=O)[nH]c1=O [Thymine]
- effect on [3H]-thymidine transport (in words) [2]: little or no effect
- Ki (TbU1): > 1000 µM
- accumulation of radiolabeled permeant (in words) [4]: did not detectably accumulate

- Ki, U3 (TbU3 uracil transporter): NE, 1000
SMILES: O=c1[nH]cnc2nc[nH]c12 [Hypoxanthine]
- Ki, U1 (TbU1): NE, 1000

SMILES: O=c1cn[nH]c(=O)[nH]1 [6-Azauracil]
- Ki (TbU1): ~1000 µM
- EC50 (5FOARes T. b. brucei): 1390 µM
- RF, 5FOARes (5FOARes T. b. brucei): 1.4
- EC50 (5F-2′dURes T. b. brucei): 1100 µM
- RF, 5F-2′dURes (5F-2′dURes T. b. brucei): 1.2
- EC50 [1]: 958 µM
- EC50 (5FURes T. b. brucei): 157 µM
- RF, 5FURes (5FURes T. b. brucei): 0.16

SMILES: Cn1ccc(=O)[nH]c1=O [1-Methyluracil]
- Ki, U1 (TbU1): NE, 10000

SMILES: Nc1nc(=O)n([C@H]2C[C@H](O)[C@@H](CO)O2)cc1F [5Fl-2’-Ctd, 5-fluoro-2′-deoxycytidine]
- EC50 (5FOARes T. b. brucei): 126 µM
- RF, 5FOARes (5FOARes T. b. brucei): 2.6
- EC50 (5F-2′dURes T. b. brucei): > 5000 µM
- RF, 5F-2′dURes (5F-2′dURes T. b. brucei): >100
- EC50 [1]: 49.4 µM
- reduction of sensitivity by addition of 100 μM thymidine ([1]; wild-type): 78 fold
- EC50 (5FURes T. b. brucei): 55 µM
- RF, 5FURes (5FURes T. b. brucei): 1.1
